Results as given in ChEMBL document CHEMBL1687861, “Comazaphilones A-F, azaphilone derivatives from the marine sediment-derived fungus Penicillium commune QSD-17” (J Nat Prod, 2011).
In brackets after ≈: the same amount, converted by molar mass. Activity calls are given as the source filed them. The calls are words filed in the database; no cut-off is given here.

Tests used:
Pseudomonas aeruginosa = assay: Antimicrobial activity against Pseudomonas aeruginosa after 18 hrs by broth microdilution method; assay type: functional
Summary of the method: (§1)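 Broth microdilution MIC; inoculum 5 × 10^5 cfu/mL; compounds tested over 1024-1 μg/mL; plates incubated 18 h at 35 °C in ambient air; MIC taken as the read-out after incubation.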

Pseudomonas fluorescens = assay: Antimicrobial activity against Pseudomonas fluorescens after 18 hrs by broth microdilution method; assay type: functional; summary of the method: as §1
Bacillus subtilis = assay: Antimicrobial activity against Bacillus subtilis after 18 hrs by broth microdilution method; assay type: functional; summary of the method: as §1
Staphylococcus aureus = assay: Antimicrobial activity against methicillin-resistant Staphylococcus aureus after 18 hrs by broth microdilution method; assay type: functional
Summary of the method: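 Broth microdilution MIC. Inoculum 5 × 10^5 cfu/mL. Concentration range 1024-1 μg/mL. Plates incubated 18 h at 35 °C in ambient air. The MIC was read at the end of incubation.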

MCF7 = assay: Cytotoxicity against human MCF7 cells; assay type: functional, cell-based
Candida albicans = assay: Antimicrobial activity against Candida albicans after 18 hrs by broth microdilution method; assay type: functional; summary of the method: as §1
HepG2 = assay: Cytotoxicity against human HepG2 cells; assay type: functional, cell-based
SMMC-7721 = assay: Cytotoxicity against human SMMC7721 cells; assay type: functional, cell-based
DU-145 = assay: Cytotoxicity against human DU145 cells; assay type: functional, cell-based
HeLa = assay: Cytotoxicity against human HeLa cells; assay type: functional, cell-based
NCI-H460 = assay: Cytotoxicity against human NCI-H460 cells; assay type: functional, cell-based
SW1990 = assay: Cytotoxicity against human SW1990 cells; assay type: functional, cell-based

Compound | MIC (Pseudomonas aeruginosa) [µg/mL] | MIC (Pseudomonas fluorescens) [µg/mL] | MIC (Bacillus subtilis) [µg/mL] | MIC (Staphylococcus aureus) [µg/mL] | Activity (MCF7) | MIC (Candida albicans) | Activity (HepG2) | Activity (SMMC-7721) | Activity (DU-145) | Activity (HeLa) | Activity (NCI-H460) | IC50 (SW1990) [µM]
CC1(C)S[C@@H]2[C@H](NC(=O)[C@H](N)c3ccccc3)C(=O)N2[C@H]1C(=O)O [AMPICILLIN] | 2 (≈ 5.72 µM) | 4 (≈ 11.4 µM) | 4 (≈ 11.4 µM) | 8 (≈ 22.9 µM) | – | – | – | – | – | – | – | –
CCCC1=CC2=C(CO1)C(=O)[C@](C)(OC(=O)c1c(C)cc(O)cc1OC)[C@H](O)C2 [COMAZAPHILONE A] | > 256 | > 256 | > 256 | > 256 | inactive | > 256 µg/mL | inactive | inactive | inactive | inactive | inactive | –
CCCC1=CC2=C(CO1)C(=O)[C@](C)(OC(=O)c1c(C)cc(O)c(O)c1OC)[C@H](O)C2 [COMAZAPHILONE B] | > 256 | 128 (≈ 306 µM) | 64 (≈ 153 µM) | 128 (≈ 306 µM) | inactive | > 256 µg/mL | inactive | inactive | inactive | inactive | inactive | –
C/C=C/C1=CC2=C(CO1)C(=O)[C@](C)(OC(=O)c1c(C)cc(O)c(O)c1OC)[C@H](O)C2 [COMAZAPHILONE C] | > 256 | 64 (≈ 154 µM) | 32 (≈ 76.8 µM) | 16 (≈ 38.4 µM) | inactive | > 256 µg/mL | inactive | inactive | inactive | inactive | inactive | –
C/C=C/C1=CC2=C(CO1)C(=O)[C@](C)(O)[C@H](OC(=O)c1c(C)cc(O)cc1O)C2 [COMAZAPHILONE D] | > 256 | 16 (≈ 41.4 µM) | > 256 | 32 (≈ 82.8 µM) | – | > 256 µg/mL | – | – | – | – | – | 51
C/C=C/C1=CC2=C(CO1)C(=O)[C@](C)(O)[C@H](OC(=O)c1c(C)cc(O)c(O)c1OC)C2 [COMAZAPHILONE E] | > 256 | 32 (≈ 76.8 µM) | 16 (≈ 38.4 µM) | > 256 | – | > 256 µg/mL | – | – | – | – | – | 26
CCCC1=CC2=C(CO1)C(=O)[C@](C)(O)[C@H](OC(=O)c1c(C)cc(O)c(O)c1OC)C2 [COMAZAPHILONE F] | > 256 | 64 (≈ 153 µM) | 128 (≈ 306 µM) | 128 (≈ 306 µM) | – | > 256 µg/mL | – | – | – | – | – | 53
O=c1[nH]cc(F)c(=O)[nH]1 [FLUOROURACIL] | – | – | – | – | – | – | – | – | – | – | – | 120
NYSTATIN | – | – | – | – | – | 2 µM | – | – | – | – | – | –
